Test results: ChEMBL document CHEMBL1135762, “Chiral N,N-disubstituted trifluoro-3-amino-2-propanols are potent inhibitors of cholesteryl ester transfer protein” (J Med Chem, 2002)

Assays:
[1] = target: T1, Cholesteryl ester transfer protein (Homo sapiens, UniProt P11597); assay: Concentration required for 50% inhibition of cholesteryl ester transfer protein in presence of buffer.
T1 sequence (P11597 whole entry): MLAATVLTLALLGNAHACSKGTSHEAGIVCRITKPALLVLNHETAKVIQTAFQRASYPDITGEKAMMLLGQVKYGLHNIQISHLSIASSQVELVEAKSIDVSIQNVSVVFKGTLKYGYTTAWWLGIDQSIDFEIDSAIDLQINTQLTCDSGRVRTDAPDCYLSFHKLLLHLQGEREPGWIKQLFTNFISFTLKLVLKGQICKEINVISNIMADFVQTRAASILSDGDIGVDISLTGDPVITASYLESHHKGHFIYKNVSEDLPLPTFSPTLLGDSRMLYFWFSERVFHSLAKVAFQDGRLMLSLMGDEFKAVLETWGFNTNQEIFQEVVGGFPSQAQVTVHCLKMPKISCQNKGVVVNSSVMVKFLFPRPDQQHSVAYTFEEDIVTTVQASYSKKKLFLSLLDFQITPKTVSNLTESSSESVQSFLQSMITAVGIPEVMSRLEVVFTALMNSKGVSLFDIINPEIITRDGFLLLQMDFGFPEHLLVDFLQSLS

[2] = target: T2, Cholesteryl ester transfer protein (Homo sapiens) (UniProt P11597); settings: Cricetulus griseus; 33 mg/kg
T2 sequence (whole entry): T1 sequence (P11597 whole entry)

[3] = target: T1, Cholesteryl ester transfer protein; assay: Inhibition of cholesteryl ester transfer protein in presence of human serum
In short: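 CETP-mediated transfer of [³H]CE from HDL donor particles, measured with human serum supplying LDL, VLDL and human CETP.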

[4] = Bioavailability in mice was reported; format: ADME, organism-based; settings: mouse, in vivo
Mus musculus [5] = assay: Inhibition of CETP-mediated transfer ex vivo after 30 min in hCEPT transgenic mice by a single dose at 30 mg/kg; format: functional; settings: 0.5 h
In short: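 C57Bl/6 mice homozygous for the human CETP gene, fed high-fat chow for at least 2 weeks. Single 30 mg/kg iv bolus in 10% ethanol/90% PEG; controls got vehicle. 0.05 mL [³H]CE-HDL (human HDL) was given into the tail vein. After 30 min, EDTA blood was taken and plasma obtained at 4 °C. Gel filtration gave the [³H]CE proportion in VLDL, LDL and HDL, compared with controls.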

Mus musculus [6] = assay: Oral dosing of qd for 5 days at 30 mg/kg had percent increase of HDLc in hCEPT transgenic mice; format: functional
In short: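 C57bl mice transgenic for human CETP (plasma hCETP 2–20 µg/mL), fed cholesterol- and fat-supplemented chow for at least 2 weeks. Dosed orally at 30 mg/kg once daily for 5 days. Serum then analysed by size exclusion chromatography on two Superose 6 columns for relative VLDLc, LDLc and HDLc.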

[7] = target: T2, Cholesteryl ester transfer protein (Homo sapiens); settings: Cricetulus griseus; 30 mg/kg

Molecule `Cc1ccc(N(Cc2cccc(C(F)(F)F)c2)CC(O)C(F)(F)F)cc1` (stereo not given) has an IC50 [1] greater than 100 µM.
Work on `OC(CN(Cc1cccc(Oc2cccc(C(F)(F)F)c2)c1)c1cccc(F)c1)C(F)(F)F` (stereo not given) yielded an IC50 [1] greater than 100 µM.
Molecule `Cc1ccccc1CN(CC(O)C(F)(F)F)c1cccc(F)c1` (stereo not given) has an IC50 [1] greater than 100 µM.
Molecule `OC(CN(Cc1cccc(C(F)(F)F)c1)c1cccc(F)c1)C(F)(F)F` (stereo not given) has an IC50 [1] of 37 µM.
With `OC(CN(Cc1cccc(OC(F)(F)C(F)F)c1)c1cccc(F)c1)C(F)(F)F` (stereo not given) the IC50 [1] was 4.5 µM.
Molecule `O[C@H](CN(Cc1cccc(OC(F)(F)C(F)F)c1)c1cccc(Oc2ccccc2)c1)C(F)(F)F` has an inhibition [2] of 30%.
`C=CC(O)CN(Cc1cccc(OC(F)(F)F)c1)c1cccc(Oc2ccccc2)c1` (stereo not given) gave an IC50 [1] greater than 50 µM.
With `OC(Cc1ccccc1)CN(Cc1cccc(OC(F)(F)F)c1)c1cccc(Oc2ccccc2)c1` (stereo not given) the IC50 [1] was greater than 50 µM.
In the case of `OC(CN(Cc1cccc(C(F)(F)F)c1)c1cccc(Cl)c1)C(F)(F)F` (stereo not given), the IC50 [1] is reported as 12 µM.
For `COC(=O)c1cccc(CN(CC(O)C(F)(F)F)c2cccc(Oc3ccccc3)c2)c1` (stereo not given), the IC50 [1] was 16 µM.
For `CC(C)(C)Oc1cccc(CN(CC(O)C(F)(F)F)c2cccc(Oc3ccccc3)c2)c1` (stereo not given), the IC50 [3] was 29 µM and the IC50 [1] was 0.66 µM.
Work on `OC(CN(Cc1cccc(C2CCCC2)c1)c1cccc(Oc2ccccc2)c1)C(F)(F)F` (stereo not given) yielded an IC50 [1] of 0.3 µM.
`Cc1ccc(CN(CC(O)C(F)(F)F)c2cccc(F)c2)cc1` (stereo not given) gave an IC50 [1] of 65 µM.
Molecule `OC(COc1cccc(CN(CC(O)C(F)(F)F)c2cccc(Oc3ccccc3)c2)c1)C(F)(F)F` (stereo not given) has an IC50 [3] of 62 µM and an IC50 [1] of 1.3 µM.
In the case of `OC(CN(Cc1cccc(OC(F)(F)C(F)F)c1)c1cccc(Oc2ccccc2)c1)C(F)(F)F` (stereo not given), the bioavailability [4] is reported as less than 10%, the inhibition in vivo at 30 mg/kg (Mus musculus [5]) is reported as 50% and the Increase (Mus musculus [6]) is reported as 20%. The inhibition [7] was 30%.
Work on `CC(C)(O)c1cccc(CN(CC(O)C(F)(F)F)c2cccc(Oc3ccccc3)c2)c1` (stereo not given) yielded an IC50 [1] of 7.8 µM.
Molecule `OC(CN(Cc1cccc(OC(F)(F)F)c1)c1cccc(Oc2ccccc2)c1)c1ccccc1` (stereo not given) has an IC50 [1] greater than 50 µM.
Molecule `Cc1ccccc1N(Cc1cccc(C(F)(F)F)c1)CC(O)C(F)(F)F` (stereo not given) has an IC50 [1] greater than 100 µM.
Molecule `COc1cccc(CN(CC(O)C(F)(F)F)c2cccc(Oc3ccccc3)c2)c1` (stereo not given) has an IC50 [3] greater than 200 µM and an IC50 [1] of 15 µM.
